Screening results (PubChem BioAssay)
In the library only some 2.8% were active in any assay of this set; here they are far more common.
Mcl1-Bid inh: Mcl-1/Bid binding inhibitors, primary screen, biochemical, TR-FRET, 1536-well | TR-FRET Mcl-1/Bid-Dy647 peptide binding | inhibition, % at 21.7 µM | actives 0.97% (n = 220,000) | AID 1021, 2008 | Induced myeloid leukemia cell differentiation protein Mcl-1 (Homo sapiens), Q07820;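 active = compounds that cut the binding signal by more than half at the single screening dose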;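 note: His-tagged Mcl-1 with europium anti-His antibody binding Bid BH3 peptide; 0% = Mcl-1 plus peptide wells and 100% = peptide-only wells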
Target sequence (Q07820 whole entry, looked up): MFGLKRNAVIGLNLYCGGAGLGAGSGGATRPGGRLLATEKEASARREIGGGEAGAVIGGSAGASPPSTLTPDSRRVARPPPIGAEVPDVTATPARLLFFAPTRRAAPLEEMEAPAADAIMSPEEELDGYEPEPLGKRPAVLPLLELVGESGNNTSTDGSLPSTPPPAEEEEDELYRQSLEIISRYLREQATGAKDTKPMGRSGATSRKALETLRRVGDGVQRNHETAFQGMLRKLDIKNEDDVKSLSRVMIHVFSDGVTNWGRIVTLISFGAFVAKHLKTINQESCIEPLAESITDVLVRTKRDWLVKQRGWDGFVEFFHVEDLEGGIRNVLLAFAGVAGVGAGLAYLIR
Arbovirus inh: antivirals against arbovirus infection, primary screen, cell-based, full library, 10K replicate subset | inhibition, % at 10 µM | AID 1251, 2008 | actives 0.37% (n = 200,000) | arbovirus infection cell-based antiviral screen; in the data active = inhibition above about 30%
Biofilm kill mix: clotrimazole potentiators killing C. albicans biofilm, primary screen, 4-compound mixtures; actives 0.02% (n = 120,000); C. albicans biofilm persisters + clotrimazole, fluorescence viability; primary screen in compound mixtures of four per well; AID 1242, 2008; inhibition, % at 7.6 µM;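 active = inhibition above 30.3% in the primary screen of four-compound pools, then above 30% when the compound was retested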;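 note: compounds exposed to preformed 24 h biofilms for 48 h; 0% = untreated biofilm control and 100% = clotrimazole plus chlorhexidine kill blank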
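Test system: C. albicans biofilms. Buffer or medium: RPMI/MOPS medium, pH 7.0. Timing: 48 h compound exposure at 37 °C. Technique: Alamar Blue fluorescence. Evaluation: percent inhibition of biofilm viability.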
Mcl1 Noxa PPI: Mcl-1/Noxa binding inhibitors, primary screen, biochemical, TR-FRET, 1536-well; TR-FRET Mcl-1/Noxa peptide binding, 2 h; actives 1.5% (n = 220,000); Induced myeloid leukemia cell differentiation protein Mcl-1 (Homo sapiens), Q07820; inhibition, % at 21.7 µM;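 active = compounds that cut the protein-peptide binding signal by more than 50% relative to plate controls in a single-dose test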;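 note: His-tagged Mcl-1 with rhodamine Noxa BH3 peptide and terbium anti-His antibody; 0% = Mcl-1 plus Noxa peptide wells and 100% = peptide-only wells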
Mcl-1 Bim block: inhibitors of Bim peptide binding to Mcl-1, primary screen, biochemical, bead-based flow cytometry, multiplex. Induced myeloid leukemia cell differentiation protein Mcl-1 (Homo sapiens), Q07820. Bim peptide-Mcl-1 binding. inhibition, % at 10 µM. actives 0.1% (n = 190,000); in the data active = inhibition above about 40%;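 note: 0% = no compound tracer wells and 100% = peptide blocker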
m-calpain inh: inhibitors of pig calpain II, primary screen, biochemical, fluorogenic peptide substrate, 1536-well; actives 0.37% (n = 220,000); inhibition, % at 16 µM; purified calpain II, 30 min;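 active = inhibition above about 50%, limit read from the data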
* hit, by the source's call; nt = not tested or not shown.

SMILES | Mcl1-Bid inh | Arbovirus inh | Biofilm kill mix | Mcl1 Noxa PPI | Mcl-1 Bim block | m-calpain inh
Cc1cc(N=Cc2c(O)ccc3ccccc23)no1 | -14.9 | 3.0 | nt | 29.8 | -2.0 | 9.8
c1coc(C2Nc3cccc4cccc(c34)N2)c1 | -20.8 | -2.6 | nt | 76.4* | 15.0 | -61.4
CCCCN(Cc1cc2ccccc2[nH]c1=O)S(C)(=O)=O | 98.0* | 12.1 | -1.2 | 14.3 | -1.0 | 23.7
Cc1ccccc1NS(=O)(=O)c1ccc(C)c(C(N)=O)c1 | -16.4 | 3.9 | nt | -5.5 | -1.0 | -11.1
Cc1ccc(SCC(=O)Nc2ccc(F)cc2[N+](=O)[O-])cc1C | -0.8 | 7.1 | 9.0 | 3.1 | -4.0 | 15.8
COc1ccc(-c2nn(-c3ccccc3)cc2C(=O)N/N=C/c2ccc([N+](=O)[O-])o2)cc1 | 20.8 | -12.3 | 10.7 | 51.9* | 0.0 | 17.0
CCOC(=O)c1cc(-c2ccc(C)cc2)n(CCC(=O)N2CCN(c3ccccn3)CC2)c1C | -25.8 | -16.4 | 5.9 | 9.4 | -5.0 | -19.8
C=C1SC(Nc2c(C)cc(C)cc2C)=NC12CCCCC2 | 15.6 | nt | 10.0 | 17.4 | nt | 32.2
N#Cc1ccc(-c2cccs2)nc1SCc1cccnc1 | -2.3 | nt | 20.9 | 0.0 | nt | -38.9
Cc1oc2c(C)c(O)ccc2c(=O)c1-c1nncn1-c1ccccc1 | -12.0 | 4.2 | 12.4 | 45.9 | -3.0 | -36.3
Cc1c(C(=O)NC(Cc2ccccc2)c2nc3ccccc3[nH]2)cccc1[N+](=O)[O-] (stereo not drawn) | 16.2 | 33.1* | 4.0 | 29.5 | -4.0 | -6.1
CCN(CC)c1ccc(NC(=O)c2cccnc2)cc1 | -40.5 | -11.3 | nt | 19.3 | -4.0 | 7.7
CN1CCN(C(=O)CSc2nc(-c3cccs3)ccc2C#N)CC1 | -8.5 | 6.9 | nt | 55.9* | -1.0 | -126.5
CCCNC(=S)N1CCC(C(=O)c2ccc3c(c2)OCCO3)CC1 | -34.9 | 0.1 | 5.4 | -13.6 | 7.0 | 3.4
Cc1[nH]c2ccccc2c1/C=N/Nc1ccc([N+](=O)[O-])cc1S(=O)(=O)Nc1ccc(Cl)cc1 | -13.1 | -8.5 | nt | 51.1* | -2.0 | -70.2
O=C(CSc1nnc(-c2ccc(C(F)(F)F)cn2)s1)c1ccccc1 | -8.1 | nt | 19.9 | 1.0 | nt | 4.1
CCn1c(-c2cc3c(C(F)(F)F)nn(C)c3s2)n[nH]c1=S | -33.5 | -3.1 | nt | 71.8* | -2.0 | -250.5
O=C(CCN1CCN(c2ccccc2)CC1)NNC(=S)Nc1ccccc1Cl | -44.5 | 2.2 | 17.1 | -9.3 | -4.0 | -18.1
CC(=O)NCC1=C(NC(C)=O)C2CC1C(C)(C)C2C (stereo not drawn) | -22.9 | 31.0* | nt | -5.0 | 0.0 | 4.5
O=C(NC1CCCCC1)c1c2c(nc3ccccc13)CCC2 | -34.9 | 10.0 | 17.1 | 26.6 | 0.0 | -77.8
O=C(N/N=C\c1c(O)ccc2ccccc12)c1ccc(Cn2cccn2)o1 | -70.2 | -33.2 | 11.1 | 51.3* | 0.0 | -181.1
CCOC(=O)N1CCC(N2CCCC(C(=O)c3cccc(OC)c3)C2)CC1 (stereo not drawn) | -51.1 | nt | 15.0 | -5.3 | nt | -16.1
Cc1nc(NC(=O)/C=C/c2ccco2)sc1C | -16.4 | -13.6 | 15.5 | 57.7* | -2.0 | 21.1
FC(F)(F)c1cc(C(F)(F)F)c2ccc(Oc3ccccc3)nc2n1 | 6.8 | 0.2 | nt | 7.5 | 0.0 | 24.6
O=C(Nc1ccc(Br)cc1Cl)c1cnccn1 | -3.1 | -4.9 | nt | 1.2 | -1.0 | -8.8
SMILES | Mcl1-Bid inh | Arbovirus inh | Biofilm kill mix | Mcl1 Noxa PPI | Mcl-1 Bim block | m-calpain inh
CCO[C@H]1OC(C(=O)N2CCN(C)CC2)=C[C@@H](c2ccc(Br)cc2)[C@@H]1CCCO | -9.5 | -0.8 | 19.7 | 0.3 | -1.0 | 2.5
Cc1[nH]c2ccccc2c1/C=C/c1nc2ccccc2c(=O)[nH]1 | 63.7* | nt | 14.0 | 74.5* | nt | -22.6
Cc1cc2nc(-c3ccc(SCc4ccccn4)nc3)[nH]c2cc1C | 28.3 | -27.2 | -1.7 | 34.2 | -2.0 | -364.4
COc1cc(CC(=O)OCn2nnc3ccccc3c2=O)cc(OC)c1OC | -12.3 | 11.4 | 20.9 | 12.6 | -1.0 | 0.5
Cc1noc(C)c1COc1ccc(C(=O)OCC(=O)NCCN2C(=O)CSC2=O)cc1 | -33.7 | -3.2 | 11.0 | 1.2 | 2.0 | 5.8
Cc1ccc(CNC(=O)c2ccc3c(=O)n(CC4CCCO4)c(=S)[nH]c3c2)cc1 (stereo not drawn) | -80.4 | 4.2 | nt | 0.1 | -1.0 | 81.5*
Cc1ccc(-c2nc(N/N=C/c3ccncc3)c3ccccc3n2)cc1 | 66.0* | -24.1 | nt | 47.6 | 0.0 | -5.8
COc1ccc(CCN2CC(C(=O)NCc3ccc(F)cc3)CC2=O)cc1OC (stereo not drawn) | -19.1 | nt | 22.1 | 20.7 | nt | -21.9
COc1ccc(NC(=O)Cn2c(=O)n(-c3ccc(OC)cc3OC)c(=O)c3c(C)c(C)sc32)cc1 | -15.6 | 2.9 | 12.3 | 17.7 | 0.0 | -19.2
Nc1cc(Cl)nnc1Cl | -6.2 | nt | 18.5 | -3.2 | nt | -3.1
Cc1ncoc1C(=O)Nc1cccc(Cl)c1C | -0.9 | 3.3 | nt | 13.3 | 0.0 | -29.5
CSc1cnn(Cc2ccccc2)c(=O)c1SCc1ccccc1 | -12.5 | 2.9 | 5.6 | 99.1* | -7.0 | 18.7
Cc1ccc(-n2[nH]c(C)c(/C=N/NC(=O)c3ccc([N+](=O)[O-])cc3)c2=O)c(C)c1 | -58.9 | -30.4 | -9.0 | -39.5 | -1.0 | -3.6
CN(C)CCNS(=O)(=O)c1ccc(N2CCN(c3ccc(F)cc3)CC2)c([N+](=O)[O-])c1 | -26.1 | -41.3 | 2.4 | 5.0 | -3.0 | 2.7
CN(C(=O)COC(=O)c1ccc2c(=O)n3c(nc2c1)CCC3)C1CCS(=O)(=O)C1 (stereo not drawn) | -6.3 | -0.8 | -20.6 | 3.2 | 0.0 | -33.1
CCCCCNc1nc2ccccc2nc1NS(=O)(=O)c1cccs1 | 30.7 | 32.1* | nt | 4.7 | 3.0 | -40.4
COc1ccc(NC(=O)C2=C(C)NC(=O)NC2c2cccc(OC)c2OC)c(OC)c1 (stereo not drawn) | 0.1 | -0.7 | nt | -11.6 | 43.0* | -60.5
CCN1C(=O)/C(=C2/Sc3ccc(OC)cc3N2C)SC1=Nc1cccc(O)c1 | 65.1* | -6.6 | nt | 70.1* | 1.0 | -189.4
Cc1nc2c(C(=O)NCCc3ccccc3Cl)c[nH]n2c(=O)c1Cl | 37.8 | 59.7* | 6.1 | 34.2 | -4.0 | -2.9
Oc1ccc(C2Nc3cccc4cccc(c34)N2)c(O)c1 | 19.1 | 5.2 | nt | 102.6* | 7.0 | -173.7
COC(=O)C1=C(C)C(c2ccc(OC)cc2OC)NC(=O)N1 (stereo not drawn) | 64.5* | 6.0 | nt | 3.9 | 3.0 | 15.1
CCN(CC)c1nc(N)nc(N(c2ccccc2)c2ccccc2)n1 | -4.0 | 8.1 | nt | -4.2 | 79.0* | 8.6
